In PMC3947313 (Journal of neurochemistry, 2013):
Numbering of substitutions follows the chain as printed. Names and notes keep the numbering of the source. Each block holds one molecule with its values, some of them ahead of it.

How the values were obtained:
[1] = target: double-phosphorylated ERK2-pT202pY204 protein (UniProt P28482)
[2] = target: double phospho-peptide containing pT202pY204 derived from the ERK activation loop
[3] = target: double phospho-peptide containing pT202pY204 derived from the ERK activation loop; remark: listed apart in the source
[4] = target: double-phosphorylated ERK2-pT202pY204 protein (UniProt P28482); remark: listed apart in the source
[5] = tested on: ERK pT202pY204 phospho-peptide; type: biochemical; conditions: for decrease of activity toward phospho-ERK peptide: STEP mutant compared to wild-type STEP, 37°C, pH 6.0
Procedure, shortened: (§1)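 Synthetic, HPLC-purified Tyr(P)-containing peptides were dephosphorylated at 37°C in 50 mM succinic buffer (pH 6.0), 1 mM EDTA and 2 mM DTT, ionic strength 0.15 M (NaCl). Released phosphate was measured with BIOMOL Green at 620 nm. Hydrolysis was also followed continuously by tyrosine fluorescence (excitation 280 nm, emission 305 nm). Michaelis-Menten fits gave kinetic parameters (mean ± standard error).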

[6] = Activity of STEP variants toward pNPP; type: biochemical; conditions: for effect of mutation on activity toward pNPP (in words): compared to wild-type STEP, 37°C, pH 6.0
Procedure, shortened: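 Phosphatase variants hydrolysed pNPP at 37°C in 50 mM succinic buffer (pH 6.0) with 1 mM EDTA, 2 mM DTT and ionic strength adjusted to 0.15 M with NaCl. Reactions were stopped with 1 M NaOH and read at 405 nm. Kinetic parameters came from Michaelis-Menten fits, reported as mean ± standard error.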

[7] = tested on: ERK2-pT202pY204; test: Enzyme-coupled; type: biochemical; conditions: for decrease of kcat/Km (activity) toward phospho-ERK protein: STEP variant compared to wild-type STEP, pH 7.0, 25°C; for effect of mutation on activity toward phospho-ERK protein (in words): compared to the respective wild-type phosphatase
Procedure, shortened: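 Phospho-ERK2 protein was prepared using ERK2 and MEK1 expression plasmids. Initial rates were fitted to Michaelis-Menten for Km and kcat. At substrate << Km, kcat/Km came from first-order progress-curve fitting. Values are mean ± standard error.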

[8] = tested on: p38-derived phospho-peptide; test: Activity of STEP variants toward the p38-derived phospho-peptide; type: biochemical; conditions: STEP mutant compared to wild-type STEP
Procedure, shortened: as §1

activity toward phospho-ERK, decrease against wild-type HePTP [1]: 3 fold
Molecule: HePTP S23E (from UniProt P35236 1-360) (enzyme)

activity toward the ERK phospho-peptide, decrease against wild-type STEP [2]: 2 fold
Molecule: STEP F311A (from UniProt P54829 1-565) (enzyme)

activity toward the phospho-ERK peptide, decrease against wild-type STEP [3]: > 4 fold
activity toward the phospho-ERK protein, decrease against wild-type STEP [4]: > 4 fold
Molecule: STEP K463Q (from UniProt P54829 1-565) (enzyme)

effect of mutation on activity toward pNPP (in words) [6]: did not affect
B1: S245E: S245E STEP phosphorylation mimic mutation (protein, UniProt P54829 1-565, looked up, variant S245E)
Tyrosine-protein phosphatase …: MNYEGARSERENHAADDSEGGALDMCCSERLPGLPQPIVMEALDEAEGLQDSQREMPPPPPPSPPSDPAQKPPPRGAGSHSLTVRSSLCLFAASQFLLACGVLWFSGYGHIWSQNATNLVSSLLTLLKQLEPTAWLDSGTWGVPSLLLVFLSVGLVLVTTLVWHLLRTPPEPPTPLPPEDRRQSVSRQPSFTYSEWMEEKIEDDFLDLDPVPETPVFDCVMDIKPEADPTSLTVKSMGLQERRGENVSLTLDMCTPGCNEEGFGYLMSPREESAREYLLSASRVLQAEELHEKALDPFLLQAEFFEIPMNFVDPKEYDIPGLVRKNRYKTILPNPHSRVCLTSPDPDDPLSSYINANYIRGYGGEEKVYIATQGPIVSTVADFWRMVWQEHTPIIVMITNIEEMNEKCTEYWPEEQVAYDGVEITVQKVIHTEDYRLRLISLKSGTEERGLKHYWFTSWPDQKTPDRAPPLLHLVREVEEAAQQEGPHCAPIIVHCSAGIGRTGCFIATSICCQQLRQEGVVDILKTTCQLRQDRGGMIQTCEQYQFVHHVMSLYEKQLSHQSPE
effect of mutation on activity toward phospho-ERK peptide (in words) ([5]; compared to wild-type STEP): did not affect
decrease of kcat/Km (activity) toward phospho-ERK protein [7]: 50 fold

effect of mutation on activity toward phospho-ERK protein (in words) [7]: increase
B2: Q462F: STEP WPD-loop mutant Q462F (protein, UniProt P54829 1-565, looked up, variant Q462F)
Tyrosine-protein phosphatase …: B1 Tyrosine-protein phosphatase … with E245S, Q462F
effect of mutation on Km for the phospho-ERK-peptide (in words) ([5]; compared to wild-type STEP): significantly lower

decrease of activity toward pNPP ([6]; STEP mutant compared to wild-type STEP, stated as 'all substrates'): 2 fold
B3: T541A: STEP Q-loop mutant T541A (protein, UniProt P54829 1-565, looked up, variant T541A)
Tyrosine-protein phosphatase …: B1 Tyrosine-protein phosphatase … with E245S, T541A
decrease of activity toward phospho-ERK peptide [5]: 2 fold
decrease of kcat/Km (activity) toward phospho-ERK protein [7]: 2 fold
decrease of activity toward phospho-p38 peptide ([8]; stated as 'all substrates'): 2 fold

effect of mutation on activity toward pNPP (in words) [6]: did not affect
B4: F311A: STEP second-site loop mutant F311A (protein, UniProt P54829 1-565, looked up, variant F311A)
Tyrosine-protein phosphatase …: B1 Tyrosine-protein phosphatase … with E245S, F311A
decrease of activity toward phospho-ERK peptide [5]: 2 fold
decrease of kcat/Km (activity) toward phospho-ERK protein [7]: 2 fold

effect of mutation on activity toward pNPP (in words) [6]: did not affect
B5: T330A: STEP pY-binding loop mutant T330A (protein, UniProt P54829 1-565, looked up, variant T330A)
Tyrosine-protein phosphatase …: B1 Tyrosine-protein phosphatase … with E245S, T330A
effect of mutation on activity toward phospho-ERK peptide (in words) ([5]; compared to wild-type STEP): did not affect

effect of mutation on activity toward pNPP (in words) [6]: weakly
effect of mutation on activity toward phospho-ERK protein (in words) [7]: did not affect
B6: K329A: STEP pY-binding loop mutant K329A (protein, UniProt P54829 1-565, looked up, variant K329A)
Tyrosine-protein phosphatase …: B1 Tyrosine-protein phosphatase … with E245S, K329A
effect of mutation on activity toward phospho-ERK peptide (in words) ([5]; compared to wild-type STEP): weakly

effect of mutation on activity toward pNPP (in words) [6]: did not affect
B7: T330D: STEP pY-binding loop mutant T330D (protein, UniProt P54829 1-565, looked up, variant T330D)
Tyrosine-protein phosphatase …: B1 Tyrosine-protein phosphatase … with E245S, T330D
increase of kcat/Km toward phospho-ERK protein ([7]; STEP mutant compared to wild-type STEP): 1.3 fold
increase of activity toward p38-derived phospho-peptide [8]: 2–3 fold

B8: K463Q: STEP WPD-loop mutant K463Q (protein, UniProt P54829 1-565, looked up, variant K463Q)
Tyrosine-protein phosphatase …: B1 Tyrosine-protein phosphatase … with E245S, K463Q
decrease of activity toward phospho-ERK peptide [5]: more than 4 fold
decrease of kcat/Km (activity) toward phospho-ERK protein [7]: more than 4 fold
